Shown are actives, neighbours in structure and some others; about 3.8% of the full set was active somewhere.
hERG protect – hERG (human) protection from proarrhythmic block | Q12809 | CHO-hERG, FluxOR thallium flux, dofetilide IC70 present | activation (rescue from dofetilide block), less the hit threshold, % at 10 µM | 310,000 compounds, 0.51% hits;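 active = activation above the mean of controls blocked by dofetilide plus 5 SD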;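 note: thallium influx through hERG after potassium depolarization seen as dye fluorescence rise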
KCNQ1 inh – inhibitors of human KCNQ1 potassium channel | P51787 | CHO-K1 KCNQ1, FluxOR thallium flux fluorescence; stronger effect = higher value | B-score at 10 µM | 310,000 compounds, 1.3% hits | AID 2642;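 active = compounds whose thallium flux B-score, printed positive for inhibition, exceeds three library SD while starting fluorescence stays within three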;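 note: channel opened by potassium depolarization with thallium stimulus after 20 min compound exposure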
KCNQ1 act – human KCNQ1 channel potentiation or activation; P51787; CHO-K1 KCNQ1, thallium flux FluxOR fluorescence; stronger effect = higher value; B-score at 10 µM; 310,000 compounds, 0.35% hits; AID 2648;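 active = fluorescence ratio B-score, a plate-corrected score, at least three library SD, with initial intensity B-score within 5 SD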
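Assay system: CHO-K1 cells stably expressing KCNQ1. Medium: assay buffer for compound exposure, DMSO matched across wells. Timing: 37 °C overnight plating, 90-min dark dye load, 20-min compound pretreatment. Signal: kinetic FluxOR fluorescence, 10 s baseline plus 110 s post-stimulus.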
Kir21 inh – inhibitors of mouse Kir2.1 inward-rectifier potassium channel | P35561 | HEK293-Kir2.1, FluxOR thallium flux fluorescence; stronger effect = lower value | B-score at 10 µM | 310,000 compounds, 0.85% hits;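 active = fluorescence ratio B-score at or below minus 3 SD of library scores, with starting-brightness B-score within 2 SD, cut at about -4.2 in these data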;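 note: channel flux triggered by added potassium and thallium sulfate stimulus; B-score of peak minus minimum fluorescence over baseline after thallium stimulus; more negative B-score means stronger Kir2.1 block with less thallium influx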
KCNK9 inh – blocks the human KCNK9 two-pore domain potassium channel. B-score at 10 µM. HEK293 KCNK9, FluxOR thallium flux fluorescence; stronger effect = lower value. 310,000 compounds, 1.2% hits. Q9NPC2;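 active = ratio B-score over 3 SD below the library mean, with starting fluorescence within 5 SD of its mean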;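 note: negative B-score means less thallium flux so channel inhibition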
KCNK3 inh – human KCNK3 channel inhibition, primary screen; B-score at 10 µM; O14649; 340,000 compounds, 0.84% hits; CHO-KCNK3 thallium flux, FluxOR fluorescence; stronger effect = lower value; AID 602410;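 active = B-score under library mean minus 4 SD, starting fluorescence ratio at most library mean plus 5 SD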;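 note: more negative B-score means stronger inhibition of thallium flux through KCNK3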
Target sequence (O14649 whole entry, looked up): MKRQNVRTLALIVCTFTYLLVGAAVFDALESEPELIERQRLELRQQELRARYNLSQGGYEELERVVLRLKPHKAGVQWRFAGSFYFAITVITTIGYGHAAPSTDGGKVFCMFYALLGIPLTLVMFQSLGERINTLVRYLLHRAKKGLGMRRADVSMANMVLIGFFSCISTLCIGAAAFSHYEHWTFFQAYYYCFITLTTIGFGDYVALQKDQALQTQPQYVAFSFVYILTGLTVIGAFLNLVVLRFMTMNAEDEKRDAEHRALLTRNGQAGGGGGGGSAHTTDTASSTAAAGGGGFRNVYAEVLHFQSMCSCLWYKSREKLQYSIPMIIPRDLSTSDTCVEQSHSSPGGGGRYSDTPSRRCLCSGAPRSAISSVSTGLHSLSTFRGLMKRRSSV
Numbers stand for hits; 0 = inactive; - = not tested or not shown.

SMILES	hERG protect	KCNQ1 inh	KCNQ1 act	Kir21 inh	KCNK9 inh	KCNK3 inh
CCOC(=O)C1=C(COC(=O)/C=C/c2ccc(OC)cc2OC)NC(=O)NC1C (stereo not given)	0	0	0	0	0	0
Nc1sc(-c2ccccc2)n[n+]1Cc1cccc2cccnc12	0	0	0	-7	0	0
Cn1c(N)c(C(=O)CSc2nc(C3CC3)n(-c3ccccc3)n2)c(=O)[nH]c1=O	-	-	-	-	-	0
FC(F)(F)c1cc(-c2cccs2)nc2cc(-c3cccs3)nn12	0	6	0	0	0	0
Nc1nc(SCC(=O)Nc2ncc(Cl)cc2Cl)n[nH]1	-	-	-	-	-	0
CCN1CCN(c2cc(N3CCN(C(=O)c4ccco4)CC3)c3c4c(onc24)-c2ccccc2C3=O)CC1	0	8	0	0	0	0
COc1ccc(-c2nc(-c3cccs3)c(-c3cccs3)[nH]2)cc1OC	0	7	0	0	0	0
COc1ccc(OC)c(S(=O)(=O)N2CCC(C(=O)Nc3cccc(C)c3)CC2)c1	0	6	0	0	-7.9	0
CCN(CC)Cc1ccccc1CNC(=O)c1cccc(S(=O)(=O)Nc2ccc3c(c2)OCO3)c1	-	-	-	-	-	-9.27
COc1ccc(CN(C)C(=O)c2ccc(Oc3ccccc3)cc2)cc1F	0	0	0	0	0	0
COc1ccc(CN(C(=O)c2nsc(Cl)c2Cl)C(C(=O)NC2CCCC2)c2ccc(C)cc2)cc1 (stereo not given)	0	11	0	0	0	0
O=C(C1=C(O)C(=O)N(c2ncccn2)C1c1cccc(Cl)c1)c1ccco1 (stereo not given)	0	0	0	0	0	0
CCNC(=S)N(CCc1c(C)[nH]c2ccc(F)cc12)Cc1cccnc1	0	0	0	0	0	0
CCOC(=O)c1nn(-c2ccccc2)c(C#N)c1NC(=O)c1nn(CC)cc1Br	0	0	0	0	0	0
C=CCn1c(SCC(=O)Nc2ccc3c(c2)OCCO3)nc2cc(C(=O)O)ccc2c1=O	-	-	-	-	-	0
Cc1cn2c(nc1=O)OC1CC2OC1CO (stereo not given)	0	0	0	0	0	0
CCOC(=O)C1=C(C)N=c2s/c(=C/c3ccc(OCC(=O)O)cc3)c(=O)n2C1c1ccc(OC)cc1OC (stereo not given)	0	6	0	0	0	0
COc1ccc(C(=O)On2c(-c3ccc(Br)cc3)nc3ccccc3c2=O)cc1	0	0	10	0	0	0
CC(=O)c1ccccc1OCC(O)CN1CCN(CCN2C(=O)c3cccc4cccc(c34)C2=O)CC1 (stereo not given)	0	0	0	0	0	0
CCOC(=O)C1CCN(c2cc3c(cc2NC(=O)c2ccc(OC)c(OC)c2)n(C)c(=O)n3C)CC1	0	0	0	0	-6.8	0
O=C(c1cc(F)ccc1F)C1CCCN(C(=O)c2ccc3nccnc3c2)C1 (stereo not given)	0	0	0	0	0	0
COc1cc(N/N=C/c2ccc(N(C)C)cc2)ncn1	0	0	0	0	0	0
COc1ccccc1C(CNC(=O)CNC(=O)c1cccc(Cl)c1)N1CCCC1 (stereo not given)	-	-	-	-	-	0
Cc1ccc(N2CC(C(=O)Nc3nnc(SCC(=O)N4CCOCC4)s3)CC2=O)cc1 (stereo not given)	0	0	0	0	0	0
CCC1CN(C(=O)N2CCC(C(=O)NCCc3ccc(OC)cc3OC)CC2)c2ccccc2O1 (stereo not given)	0	0	0	0	0	0
SMILES	hERG protect	KCNQ1 inh	KCNQ1 act	Kir21 inh	KCNK9 inh	KCNK3 inh
Cc1ccc(C)c2[nH]c(=O)c(CN(Cc3ccco3)S(=O)(=O)c3ccc4c(c3)OCCO4)cc12	0	6	0	0	0	0
CCN(CC)C(=O)CCCc1c[nH]c2ccccc12	0	0	0	0	0	0
Cn1c2ccccc2c(=O)c2ccc(NCCc3cccs3)cc21	-	-	-	-	-	-9.11
CC(C)CCn1c(=S)[nH]c2ncccc2c1=O	9.9	0	10	0	0	0
COc1ccc(NC(=O)CN(c2ccc(F)cc2)S(=O)(=O)c2ccccc2)c(OC)c1	0	0	0	0	0	0
CCCC(=O)OCCNc1cc(Sc2nccn2C)c2nonc2c1[N+](=O)[O-]	0	0	0	-6.3	0	0
CCN(CC)c1nc2ccccc2nc1-n1nc(C)cc1C	0	0	0	-4.3	0	0
CN(C)CCCSc1nc(-c2ccccc2)nc2c1CCC2	0	0	0	-9.7	0	0
CN(C)/C=C1/OC(=O)C(C#N)=C1c1ccc(Cl)cc1	0	0	0	0	0	0
COC(=O)c1sccc1NC(=S)N1C(C)CCCC1C (stereo not given)	0	0	0	0	0	0
CC(C)n1nc(C(=O)OCC(=O)NCCc2ccc(S(N)(=O)=O)cc2)c2ccccc2c1=O	-	-	-	-	-	0
Cc1[nH]c(C)c(C(=O)/C=C/c2ccc([N+](=O)[O-])cc2)c1C	0	0	0	0	0	0
CCC(C)n1c(SC(C)C#N)nc2ccccc2c1=O (stereo not given)	5.0	0	0	0	0	0
CC1CCCCN1C(=O)c1cccc(NC2=C(Cl)C(=O)N(Cc3ccccc3)C2=O)c1 (stereo not given)	-	-	-	-	-	-11
CCCCCCCCCCn1ccc(=N)cc1	0	9	0	0	0	0
Cc1cc(/C=N/n2cnnc2)c(C)n1-c1ccc(Cl)cc1Cl	0	0	10	0	0	0
O=C(NC1CCN(Cc2ccccc2)C1)c1cc(COc2ccc(F)cc2F)on1 (stereo not given)	0	0	0	-4.41	0	0
COc1ccc(C2c3cc(OC)c(OC)cc3CCN2C(=O)c2cccc([N+](=O)[O-])c2)cc1OC (stereo not given)	0	0	0	0	0	0
COc1ccc(NC(=O)c2cccs2)cc1NC(=O)c1ccco1	0	0	0	0	0	0
Cc1ccc(S(=O)(=O)NCc2ccc(C(=O)N3CCN(Cc4ccccc4)CC3)cc2)cc1	0	0	0	0	0	-9.26
CCn1cc(C(=O)NCC(OC)OC)c(=O)c2cc(S(=O)(=O)N3CCC(C)CC3)ccc21	0	6	0	0	0	0
COc1cccc(-c2nc(NC(C)C)c3ccccc3n2)c1O	0	0	0	0	0	0
CSc1ccc(CN(C)C(C)C(=O)Nc2ccc(F)c(F)c2F)cc1 (stereo not given)	0	0	0	0	0	0
CC1(C)CC(=O)C2=C(C1)OC(N)=C(C#N)C2c1cc2c(cc1[N+](=O)[O-])OCO2 (stereo not given)	0	10	0	0	0	0
Cc1ccc(-n2cc(CN3CCC(CO)(Cc4cccc(C(F)(F)F)c4)CC3)cn2)cc1	0	0	0	0	0	0
O=c1c2c3c(sc2nc(NCCO)n1Cc1ccco1)CCCCC3	0	0	0	0	0	0
CN(CC(=O)Nc1ccccc1Br)C(=O)CNC(=O)c1cccs1	-	-	-	-	-	0
CCOc1ccc(-c2c(=O)n(O)c3ccccc3[n+]2[O-])cc1	18	0	12	0	0	0
